# Experimental data: ChEMBL document CHEMBL1157410, “7-aryl 1,5-dihydro-benzo[e][1,4]oxazepin-2-ones and analogs as non-steroidal progesterone receptor antagonists” (Bioorg Med Chem, 2008)
# Key:
# [1] = Selectivity for progesterone receptor over mineralocorticoid receptor
# Glucocorticoid receptor = target: T1, Glucocorticoid receptor (Homo sapiens, UniProt P04150); test: Antagonist activity at cloned glucocorticoid receptor-ligand binding domain expressed in african green monkey COS7 cells by GAL4 luciferase reporter assay; type: cell-based, COS-7
# T1 sequence (P04150 whole entry): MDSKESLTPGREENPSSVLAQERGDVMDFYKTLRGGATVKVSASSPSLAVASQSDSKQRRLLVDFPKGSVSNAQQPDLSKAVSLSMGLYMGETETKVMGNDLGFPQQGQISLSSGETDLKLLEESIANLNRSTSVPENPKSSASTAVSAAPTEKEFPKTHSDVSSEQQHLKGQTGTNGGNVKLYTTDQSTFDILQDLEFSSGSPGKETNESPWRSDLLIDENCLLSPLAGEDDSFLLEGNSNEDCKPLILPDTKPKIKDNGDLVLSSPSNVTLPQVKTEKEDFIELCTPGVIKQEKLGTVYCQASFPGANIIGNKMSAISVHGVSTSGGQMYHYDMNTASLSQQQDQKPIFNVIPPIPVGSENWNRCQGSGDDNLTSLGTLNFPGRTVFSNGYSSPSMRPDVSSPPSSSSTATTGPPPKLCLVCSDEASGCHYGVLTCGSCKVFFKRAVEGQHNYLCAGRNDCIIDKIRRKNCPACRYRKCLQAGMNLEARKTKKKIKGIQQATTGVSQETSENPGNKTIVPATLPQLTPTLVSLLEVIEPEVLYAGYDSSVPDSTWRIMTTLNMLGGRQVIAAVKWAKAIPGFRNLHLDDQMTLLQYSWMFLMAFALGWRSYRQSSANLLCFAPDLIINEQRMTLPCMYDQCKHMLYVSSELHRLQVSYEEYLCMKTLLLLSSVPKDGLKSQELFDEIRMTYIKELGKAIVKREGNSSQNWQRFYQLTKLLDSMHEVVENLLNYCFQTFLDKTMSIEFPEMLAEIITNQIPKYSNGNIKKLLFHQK
# [2] = Selectivity for progesterone receptor over androgen receptor
# [3] = Selectivity for progesterone receptor over estrogen receptor
# [4] = Selectivity for progesterone receptor over glucocorticoid receptor
# [5] = target: T2, Mineralocorticoid receptor (Homo sapiens, UniProt P08235); test: (§1) Antagonist activity at cloned mineralocorticoid receptor-ligand binding domain expressed in african green monkey COS7 cells by GAL4 luciferase reporter assay; type: cell-based, COS-7
# T2 sequence (P08235 whole entry): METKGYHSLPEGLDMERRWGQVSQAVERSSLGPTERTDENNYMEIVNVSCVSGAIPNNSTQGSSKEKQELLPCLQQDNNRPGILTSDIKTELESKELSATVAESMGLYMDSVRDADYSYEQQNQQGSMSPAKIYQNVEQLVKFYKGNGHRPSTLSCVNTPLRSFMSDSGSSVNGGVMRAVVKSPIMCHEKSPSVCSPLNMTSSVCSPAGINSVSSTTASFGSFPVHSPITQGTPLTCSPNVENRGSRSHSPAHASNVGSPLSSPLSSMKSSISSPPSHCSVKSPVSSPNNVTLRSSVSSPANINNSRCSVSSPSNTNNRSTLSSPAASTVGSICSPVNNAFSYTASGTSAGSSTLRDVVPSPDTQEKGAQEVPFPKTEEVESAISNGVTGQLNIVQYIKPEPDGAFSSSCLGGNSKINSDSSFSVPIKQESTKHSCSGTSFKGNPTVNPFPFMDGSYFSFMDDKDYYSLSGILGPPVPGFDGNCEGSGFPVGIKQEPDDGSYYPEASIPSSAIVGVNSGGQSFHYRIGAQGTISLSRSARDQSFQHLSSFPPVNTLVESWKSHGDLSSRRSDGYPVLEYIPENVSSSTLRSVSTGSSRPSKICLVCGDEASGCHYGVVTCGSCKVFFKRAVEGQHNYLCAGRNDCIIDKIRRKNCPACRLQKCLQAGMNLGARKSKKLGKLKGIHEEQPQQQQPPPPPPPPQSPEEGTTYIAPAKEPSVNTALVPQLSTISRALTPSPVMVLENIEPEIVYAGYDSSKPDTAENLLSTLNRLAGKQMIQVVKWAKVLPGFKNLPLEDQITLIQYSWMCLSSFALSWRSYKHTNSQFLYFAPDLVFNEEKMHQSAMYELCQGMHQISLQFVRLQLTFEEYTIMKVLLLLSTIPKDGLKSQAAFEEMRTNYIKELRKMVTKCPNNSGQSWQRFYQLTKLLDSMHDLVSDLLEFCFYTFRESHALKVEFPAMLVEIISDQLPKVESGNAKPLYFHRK
# Procedure, shortened: (§2)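 GAL4 DNA-binding domain fused to receptor ligand-binding domain, one-hybrid format. LBD fusion and GAL4_UAS (5 copies, E1b minimal TATA) luciferase reporter plasmids, 50 ng/well each, transfected 16 h into COS-7 cells. Cells grown in phenol red-free DMEM with 10% charcoal/dextran-treated FBS. Compound exposure 20 h, then luciferase read on lysates. Mean of at least duplicate determinations.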
# [6] = target: T3, Mineralocorticoid receptor (Homo sapiens) (UniProt P08235); test: as §1; type: cell-based; settings: COS-7; concentration not given here; procedure, shortened: as §2
# T3 sequence (whole entry): T2 sequence (P08235 whole entry)
# Rattus norvegicus = test: Activity in ovariectomized rat assessed as inhibition of progesterone-induced decidualization at 3 mg/kg, po; type: functional; design: scale not given: the % may be the effect or the level left
Compound,Selectivity ratio [1],IC50 (Glucocorticoid receptor) [nM],Selectivity ratio [2],Selectivity ratio [3],Selectivity ratio [4],IC50 [5] [nM],inhibition [6] [%],Activity (Rattus norvegicus) [%]
CC1(C)OCC(=O)Nc2ccc(-c3cc(F)cc(C#N)c3)cc21,> 100,> 3000,> 100,> 100,> 100,> 3000,32,50
N#Cc1cc(F)cc(-c2ccc3c(c2)C(c2ccco2)(c2ccco2)OCC(=O)N3)c1,> 100,1300,> 100,> 100,> 100,> 3000,60,
CCC1(c2ccco2)OCC(=O)Nc2ccc(-c3cc(F)cc(C#N)c3)cc21 (centres undefined),,190,,,,> 3000,82,50
